# What was measured:
# [1] = Cytotoxicity against human foreskin fibroblast cell proliferation; type: cell-based; conditions: human foreskin fibroblast cells (proliferating)
# Procedure, shortened: (§1)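 Proliferating HFF cells; growth inhibition expressed as IC50. Compounds tested up to top concentrations of 130–310 μM.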
# Human betaherpesvirus 5 = experiment: Antiviral activity against human cytomegalovirus; type: functional, organism-based
# Procedure, shortened: (§2)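 CPE inhibition and plaque reduction assays in human foreskin fibroblast (HFF) or Vero cells, run under the NIH Antiviral Research Branch program. Virus strains: HCMV AD-169, HSV-2 MS, VZV Ellen. Acyclovir or ganciclovir served as reference drug.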
# [2] = Inhibitory activity against human foreskin fibroblast cell proliferation; type: functional, cell-based; procedure, shortened: as §1
# [3] = In vitro cytotoxicity against stationary phase human foreskin fibroblast cells; type: cell-based
# Procedure, shortened: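 Stationary-phase HFF cells; cytotoxicity read by neutral red uptake and expressed as CC50. Compounds tested up to top concentrations of 240–340 μM.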
# [4] = In vitro cytotoxicity against stationary phase vero cells; type: cell-based; conditions: chlorocebus sabaeus
# Procedure, shortened: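 Stationary-phase Vero cells; cytotoxicity read by MTT assay and expressed as CC50. Compounds tested up to top concentrations of 260–620 μM.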
# Human alphaherpesvirus 3 = experiment: In vitro antiviral activity against Varicella zoster virus; type: functional, organism-based; procedure, shortened: as §2
# Human alphaherpesvirus 1 = experiment: In vitro antiviral activity against Herpes simplex virus type 1; type: functional, organism-based
# Procedure, shortened: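 HSV-1 strains tested: KOS and E-377 (both TK+), and the TK-deficient mutant KOSSB in Vero cells. E-377 was assayed by CPE inhibition and plaque reduction under the NIH program. Acyclovir or ganciclovir served as reference.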
# Human alphaherpesvirus 2 = experiment: In vitro antiviral activity against Herpes simplex virus type 2; type: functional, organism-based; procedure, shortened: as §2
# Anas sp. = experiment: (§3) In vitro antiviral activity against duck hepatitis B virus (DHBV); type: functional, organism-based
# Procedure, shortened: (§4)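 Virus replication inhibition measured in primary hepatocyte cultures prepared from congenitally DHBV-infected ducks.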
# Hepatitis B virus = experiment: as §3; type: functional, organism-based; procedure, shortened: as §4
Structure (SMILES),IC50 [2] [µM],CC50 [3] [µM],CC50 [4] [µM],also measured
[N-]=[N+]=NC(CI)c1cn(CCC(CO)CO)c(=O)[nH]c1=O (configuration not stated),> 310,,,IC50 [1]: > 260 µM; EC50 (Human betaherpesvirus 5): 14.4 µM
[N-]=[N+]=NC(CCl)c1cn(CCC(CO)CO)c(=O)[nH]c1=O (configuration not stated),> 310,> 240,> 260,
[N-]=[N+]=NC(CI)c1cn(COC(CO)CO)c(=O)[nH]c1=O (configuration not stated),> 130,> 240,> 260,EC50 (Human alphaherpesvirus 3): 2.4 µM
[N-]=[N+]=NC(CBr)c1cn(COC(CO)CO)c(=O)[nH]c1=O (configuration not stated),> 130,> 240,> 260,
[N-]=[N+]=NC(CI)c1cn(COCCO)c(=O)[nH]c1=O (configuration not stated),> 130,> 240,> 260,
[N-]=[N+]=NC(CBr)c1cn(COCCO)c(=O)[nH]c1=O (configuration not stated),> 130,> 240,> 260,
[N-]=[N+]=NC(CCl)c1cn([C@H]2C[C@H](O)[C@@H](CO)O2)c(=O)[nH]c1=O (some centres not stated),,,,EC50 (Human alphaherpesvirus 3): 4.5 µM; EC50 (Human alphaherpesvirus 1): 0.06 µM; EC50 (Human alphaherpesvirus 2): 2.9 µM; EC50 (Anas sp.): 15 µM
[N-]=[N+]=NC(CBr)c1cn([C@H]2C[C@H](O)[C@@H](CO)O2)c(=O)[nH]c1=O (some centres not stated),,,,EC50 (Anas sp.): 2.6 µM
[N-]=[N+]=NC(CCl)c1cn([C@@H]2O[C@H](CO)[C@@H](O)[C@@H]2O)c(=O)[nH]c1=O (some centres not stated),,,,EC50 (Human alphaherpesvirus 3): 0.08 µM; EC50 (Human alphaherpesvirus 1): 0.46 µM; EC50 (Human betaherpesvirus 5): 1.45 µM
[N-]=[N+]=NC(CCl)c1cn(COC(CO)CO)c(=O)[nH]c1=O (configuration not stated),> 130,> 240,> 260,
[N-]=[N+]=NC(CCl)c1cn(COCCO)c(=O)[nH]c1=O (configuration not stated),> 130,> 240,> 260,
[N-]=[N+]=NC(CBr)c1cn(CCC(CO)CO)c(=O)[nH]c1=O (configuration not stated),> 270,> 240,> 260,EC50 (Human betaherpesvirus 5): 2.7 µM
Nc1nc2c(ncn2COCCO)c(=O)[nH]1 [ACYCLOVIR],,,,EC50 (Human alphaherpesvirus 3): 2.6 µM
Nc1nc2c(ncn2COC(CO)CO)c(=O)[nH]1 [GANCICLOVIR],156,,,EC50 (Hepatitis B virus): 4 µM; EC50 (Human betaherpesvirus 5): 0.23 µM
Nc1nc(O)c2ncn(CCC(CO)CO)c2n1 [PENCICLOVIR],,,,EC50 (Hepatitis B virus): 0.7 µM

# From ChEMBL document CHEMBL1134840, “Synthesis and antiviral activity of novel acyclic nucleoside analogues of 5-(1-azido-2-haloethyl)uracils” (J Med Chem, 2001)
